Results on twelve compounds are retold here after ChEMBL document CHEMBL3739259, “Defining Key Structural Determinants for the Pro-osteogenic Activity of Flavonoids” (J Nat Prod, 2015).

Series [1] in a line: Cytotoxicity against human MSC assessed as cell viability at 5 uM treated for 6 days measured on day 7 by alamar blue assay (reference value: 96 to 101%). To be noted: MSC cells, read-out: Activity. On the technique in general: Resazurin is reduced to fluorescent resorufin, in cell work by metabolically active cells.
The nature of series [2]: Cytotoxicity against human MSC assessed as cell viability at 1 uM measured on day 1 by alamar blue assay (reference value: 97 to 101%). Conditions: MSC cells, read-out: Activity.
A short description of series [3]: Cytotoxicity against human MSC assessed as cell viability at 1 uM treated for 3 days measured on day 4 by alamar blue assay (reference value: 97 to 100%). Conditions: MSC cells, read-out: Activity.
Series [4] has as its system MSC. The series can be described thus: Induction of osteogenic differentiation in human MSC assessed as increase in ALP activity at 1 uM using p-NPP as substrate after 9 days by colorimetric method relative to control. The format is functional. The essentials:
(§1)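 ALP read on day 9 in passage-3 bone-marrow hMSCs cultured at high density in Os.D medium. Compound (1, 5 or 10 μM, 0.1% v/v DMSO final) was re-applied on days 0, 3 and 6. Colorimetric p-nitrophenyl phosphate method, normalised to time and cell number (pNP/min/20,000 cells). Expressed as % of untreated control; three independent triplicate experiments; one-way ANOVA versus vehicle.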

The nature of series [5]: Cytotoxicity against human MSC assessed as cell viability at 10 uM treated for 6 days measured on day 7 by alamar blue assay (reference value: 96 to 101%). Conditions: MSC cells, read-out: Activity.
The subject of series [6] is MSC. The series can be described thus: (§2) Induction of osteogenic differentiation in human MSC assessed as increase in ALP activity at 5 uM using p-NPP as substrate after 9 days by colorimetric method relative to control. It counts as functional. The essentials: as §1
Series [7] in a line: Cytotoxicity against human MSC assessed as cell viability at 5 uM treated for 3 days measured on day 4 by alamar blue assay (reference value: 97 to 100%). To be noted: MSC cells, read-out: Activity.
The test system of series [8] is MSC. The series can be described thus: (§3) Induction of osteogenic differentiation in human MSC assessed as increase in ALP activity at 10 uM using p-NPP as substrate after 9 days by colorimetric method relative to control. It counts as functional. The essentials: as §1
Series [9] in a line: Cytotoxicity against human MSC assessed as cell viability at 5 uM measured on day 1 by alamar blue assay (reference value: 97 to 101%). To be noted: MSC cells, read-out: Activity.
The nature of series [10]: Cytotoxicity against human MSC assessed as cell viability at 10 uM treated for 3 days measured on day 4 by alamar blue assay (reference value: 97 to 100%). To be noted: MSC cells, read-out: Activity.
Series [11] is described as follows: Cytotoxicity against human MSC assessed as cell viability at 1 uM treated for 6 days measured on day 7 by alamar blue assay (reference value: 96 to 101%). To be noted: MSC cells, read-out: Activity.
The nature of series [12]: Cytotoxicity against human MSC assessed as cell viability at 10 uM measured on day 1 by alamar blue assay (reference value: 97 to 101%). To be noted: MSC cells, read-out: Activity.
Series [13] in a line: Cytotoxicity against human MSC assessed as decrease in cell number at 1 to 10 uM after 9 days by methylene blue staining based microscopy relative to control. To be noted: 216 h. The essentials: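 Passage-3 bone-marrow hMSCs, high density in Os.D medium, dosed with 1, 5 or 10 μM compound (0.1% v/v DMSO final) on days 0, 3 and 6 with medium changes. Cell number measured on day 9 by methylene blue proliferation assay. Expressed as % of untreated control; three independent triplicate experiments, mean ± SEM, one-way ANOVA versus vehicle.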

Series [14] in a line: as §2. The format is functional. The essentials: as §1
The nature of series [15]: as §3. It counts as functional. The essentials:
as §1

Active and inactive are the calls of the source. No cut-off for these calls is given here.

Regarding `Oc1cc(O)c2c(c1)O[C@H](c1ccc(O)c(O)c1)[C@@H](O)C2` [CIANIDANOL], the viability at 144 h, 5 µM in series [1] stood at 98%. Moreover, the viability at 1 day, 1 µM in series [2] stood at 105%. In addition, in series [3], the viability at 72 h, 1 µM was 94%. In addition, the result in [4], in [6] and in [8] was inactive. Further, the viability at 144 h, 10 µM in series [5] was 98%. Further, in series [7], the viability at 72 h, 5 µM was determined as 92%. For the same compound, the viability at 1 day, 5 µM in series [9] is 104%. For the same compound, the viability at 72 h, 10 µM in [10] came to 93%. In addition, the viability at 144 h, 1 µM in series [11] was found to be 97%. Moreover, the viability at 1 day, 10 µM in series [12] stood at 104%.
Regarding `O=c1c(O)c(-c2ccc(O)c(O)c2)oc2cc(O)ccc12` [FISETIN], the viability at 144 h, 5 µM in [1] worked out at 97%. Moreover, in [2], the viability at 1 day, 1 µM was 98%. Further, the Activity result in [13] was “Toxic”. Moreover, in series [3], the viability at 72 h, 1 µM was 96%. Further, in [4], the result was inactive. In series [5], the viability at 144 h, 10 µM came out at 96%. Besides, the “fold change (FC)” value in series [14] stood at 1.52; in [15], 1.32. Moreover, the viability at 72 h, 5 µM in series [7] was determined as 97%. The viability at 1 day, 5 µM in [9] was 98%. Besides, the viability at 72 h, 10 µM in series [10] was 95%. Besides, the viability at 144 h, 1 µM in series [11] came out at 98%. The viability at 1 day, 10 µM in series [12] turned out to be 86%.
`O=c1c(O)c(-c2ccc(O)c(O)c2)oc2cc(O)cc(O)c12` [QUERCETIN]: the viability at 144 h, 5 µM in series [1] is 104%. In addition, the viability at 1 day, 1 µM in [2] came out at 101%. Moreover, the Activity entry in series [13] is reported as “Toxic”. The viability at 72 h, 1 µM in [3] was 98%. In addition, the result in [4] was inactive. Moreover, the viability at 144 h, 10 µM in [5] worked out at 101%. In addition, the “fold change (FC)” value in series [14] came to 1.52; in series [15] it was 1.32. Besides, the viability at 72 h, 5 µM in series [7] came to 100%. Besides, the viability at 1 day, 5 µM in [9] was found to be 100%. The viability at 72 h, 10 µM in [10] worked out at 101%. In addition, in series [11], the viability at 144 h, 1 µM stood at 103%. Besides, the viability at 1 day, 10 µM in [12] is 89%.
For the compound `O=c1cc(-c2ccc(O)cc2)oc2cc(O)cc(O)c12` [APIGENIN], in [1], the viability at 144 h, 5 µM was determined as 97%. Moreover, in series [2], the viability at 1 day, 1 µM turned out to be 98%. For the same compound, the Activity entry in series [13] is “Toxic”. Besides, the viability at 72 h, 1 µM in series [3] was determined as 101%. For the same compound, the outcome in [4], in series [6] and in series [8] was inactive. Moreover, the viability at 144 h, 10 µM in series [5] is 94%. Also, in series [7], the viability at 72 h, 5 µM was found to be 99%. For the same compound, in series [9], the viability at 1 day, 5 µM stood at 102%. The viability at 72 h, 10 µM in [10] worked out at 98%. Moreover, the viability at 144 h, 1 µM in series [11] came out at 96%. In addition, the viability at 1 day, 10 µM in series [12] is 98%.
For the compound `Oc1ccc(/C=C/c2cc(O)cc(O)c2)cc1` [RESVERATROL], in [1], the viability at 144 h, 5 µM stood at 97%. Also, the viability at 1 day, 1 µM in series [2] worked out at 99%. Further, in series [13], the Activity result is “Toxic”. For the same compound, the viability at 72 h, 1 µM in series [3] is 100%. Besides, the result in [4], in series [6] and in [8] was inactive. In addition, the viability at 144 h, 10 µM in [5] came out at 97%. Besides, the viability at 72 h, 5 µM in series [7] came to 100%. Besides, in series [9], the viability at 1 day, 5 µM is 101%. The viability at 72 h, 10 µM in series [10] came to 100%. For the same compound, the viability at 144 h, 1 µM in series [11] is 96%. The viability at 1 day, 10 µM in series [12] amounted to 98%.
Take `O=C(CCc1ccc(O)cc1)c1c(O)cc(O)cc1O` [PHLORETIN]: the viability at 144 h, 5 µM in series [1] came to 98%. In addition, the viability at 1 day, 1 µM in series [2] worked out at 106%. Besides, in series [3], the viability at 72 h, 1 µM amounted to 93%. The result in series [4], in series [6] and in series [8] was inactive. Further, in series [5], the viability at 144 h, 10 µM amounted to 100%. In [7], the viability at 72 h, 5 µM came to 93%. The viability at 1 day, 5 µM in series [9] is 105%. Further, the viability at 72 h, 10 µM in series [10] was 95%. In addition, in [11], the viability at 144 h, 1 µM stood at 97%. Also, in [12], the viability at 1 day, 10 µM is 106%.
Consider `O=C1C[C@@H](c2ccc(O)cc2)Oc2cc(O)cc(O)c21` [NARINGENIN], for which the viability at 144 h, 5 µM in [1] came to 102%. Also, the viability at 1 day, 1 µM in [2] worked out at 104%. The viability at 72 h, 1 µM in [3] was determined as 101%. The result in series [4] and in series [6] was inactive. Besides, in series [5], the viability at 144 h, 10 µM was 103%. For the same compound, in series [7], the viability at 72 h, 5 µM turned out to be 104%. In addition, the “fold change (FC)” value in [15] came to 1.53. In addition, the viability at 1 day, 5 µM in series [9] was determined as 105%. The viability at 72 h, 10 µM in series [10] came out at 106%. The viability at 144 h, 1 µM in [11] was found to be 100%. Moreover, the viability at 1 day, 10 µM in series [12] worked out at 105%.
In the case of `COc1cc([C@@H]2CC(=O)c3c(O)cc(O)cc3O2)ccc1O`, the outcome in [4], in [6] and in [8] was inactive.
`O=c1cc(-c2ccccc2)oc2ccccc12` [FLAVONE]: the viability at 144 h, 5 µM in series [1] stood at 102%. Moreover, the viability at 1 day, 1 µM in series [2] was 102%. Further, the Activity result in series [13] is given as “Toxic”. The viability at 72 h, 1 µM in [3] is 93%. The result in [4], in [6] and in series [8] was inactive. In addition, the viability at 144 h, 10 µM in series [5] worked out at 98%. Also, the viability at 72 h, 5 µM in [7] was 93%. Further, the viability at 1 day, 5 µM in series [9] was determined as 103%. In addition, the viability at 72 h, 10 µM in series [10] turned out to be 92%. In addition, the viability at 144 h, 1 µM in series [11] is 100%. Also, the viability at 1 day, 10 µM in series [12] worked out at 106%.
Turning to `Oc1cc(O)c2c(c1)O[C@H](c1ccc(O)c(O)c1)[C@H](O)C2` [(-)-EPICATECHIN], the viability at 144 h, 5 µM in series [1] worked out at 98%. In [2], the viability at 1 day, 1 µM was 92%. Moreover, the “fold change (FC)” value in series [13] amounted to 0.43. Also, the viability at 72 h, 1 µM in [3] came out at 98%. Further, the outcome in [4], in series [6] and in series [8] was inactive. For the same compound, the viability at 144 h, 10 µM in series [5] stood at 98%. Besides, the viability at 72 h, 5 µM in series [7] is 95%. For the same compound, the viability at 1 day, 5 µM in series [9] is 90%. In addition, in [10], the viability at 72 h, 10 µM is 94%. The viability at 144 h, 1 µM in series [11] was determined as 96%. In series [12], the viability at 1 day, 10 µM stood at 84%.
For the compound `O=C1c2c(O)cc(O)cc2O[C@H](c2ccc(O)c(O)c2)[C@H]1O` [(+)-TAXIFOLIN], the viability at 144 h, 5 µM in series [1] is 98%. In series [2], the viability at 1 day, 1 µM is 103%. Moreover, the viability at 72 h, 1 µM in series [3] stood at 92%. The result in series [4], in series [6] and in series [8] was inactive. The viability at 144 h, 10 µM in series [5] worked out at 101%. Also, the viability at 72 h, 5 µM in series [7] turned out to be 92%. In series [9], the viability at 1 day, 5 µM turned out to be 101%. The viability at 72 h, 10 µM in [10] amounted to 92%. For the same compound, in series [11], the viability at 144 h, 1 µM is 98%. Also, the viability at 1 day, 10 µM in series [12] is 102%.
As for `COc1ccc(-c2cc(=O)c3c(O)cc(O)cc3o2)cc1O`, the result in [4], in series [6] and in series [8] was inactive.
